The values that follow come from ChEMBL document CHEMBL4004807 (J Med Chem, 2017).

The nature of data set [1]: Total clearance in Sprague-Dawley rat plasma at 2 mg/kg, iv or 10 mg/kg, po. It counts as ADME, organism-based.
Data set [2] deals with Rattus norvegicus. The experiment in a line: AUC (0 to infinity) in Sprague-Dawley rat at 10 mg/kg, po. The format is ADME, organism-based. Set-up: dose 10 mg/kg, route oral, time infinity. The settings on record: in vivo. The method, boiled down: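 Sprague-Dawley rats, single oral dose of 10.0 mg/kg; AUC0-inf from plasma concentrations.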
For data set [3], the system named is Rattus norvegicus. The experiment in a line: Inhibition of right ventricle hypertrophic response in Sprague-Dawley rat monocrotaline model of pulmonary arterial hypertension assessed as reduction of MCT-induced increase in ratio of right ventricular weight to left ventricle plus septum weight administered via oral gavage twice daily for 21 consecutive days starting 24 hrs after monocrotaline challenge. It counts as functional. The method, boiled down: (§1)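 Male rats given 60 mg/kg monocrotaline sc on day 1 (sham: saline) under 30 mg/kg ip pentobarbital; from next day for 20 days dosed by oral gavage twice daily at 10 or 30 mg/kg in 20% HPBCD in saline (vehicle control). Day 21: RV/(LV+S) weights; mPAP via catheter under 60 mg/kg pentobarbital (30 mg/kg group, n = 5); H&E lung sections, 5 animals/group.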

For data set [4], the system named is Rattus norvegicus. The experiment in a line: Cardioprotective effect in Sprague-Dawley rat monocrotaline model of pulmonary arterial hypertension assessed as reduction of MCT-induced increase of pulmonary arterial pressue at 30 mg/kg administered via oral gavage twice daily for 21 consecutive days starting 24 hrs after monocrotaline challenge. It counts as functional, organism-based. The method, boiled down:
as §1

The test system of data set [5] is Rattus norvegicus. The experiment in a line: Inhibition of hypertrophic response in Sprague-Dawley rat monocrotaline model of pulmonary arterial hypertension assessed as reduction of MCT-induced increase in pulmonary vessel wall thickness at 30 mg/kg administered via oral gavage twice daily for 21 consecutive days starting 24 hrs after monocrotaline challenge by morphometric analysis. The format is functional, organism-based. The method, boiled down:
as §1

Data set [6] addresses Prostaglandin E2 receptor EP2 subtype (Homo sapiens) (UniProt P43116). Description: Agonist activity at recombinant human EP2 receptor expressed in CHO-K1 cells assessed as increase in intracellular cAMP level up to 10 uM after 1 hr incubation by HTRF method. It counts as functional, cell-based. In general terms: Cyclic AMP is a second messenger, typically raised through Gs and lowered through Gi signalling.

Data set [7] has as its target Prostaglandin E2 receptor EP4 subtype (Homo sapiens) (UniProt P35408). Description: Agonist activity at recombinant human EP4 receptor expressed in CHO-K1 cells assessed as increase in intracellular cAMP level up to 10 uM after 1 hr incubation by HTRF method. The format is functional, cell-based.
The nature of data set [8]: Total clearance in Beagle dog at 0.2 mg/kg, iv. It counts as ADME, organism-based, Canis lupus familiaris. Conditions: in vivo.
The nature of data set [9]: Total clearance in cynomolgus monkey at 0.1 mg/kg, iv. The format is ADME, organism-based, Macaca fascicularis. The settings on record: in vivo.
A short description of data set [10]: Volume of distribution at steady state in Beagle dog at 0.2 mg/kg, iv. It counts as ADME, organism-based, Canis lupus familiaris. Conditions: in vivo.
Data set [11] is described as follows: Volume of distribution at steady state in cynomolgus monkey at 0.1 mg/kg, iv. The format is ADME, organism-based, Macaca fascicularis. Conditions: in vivo.
A short description of data set [12]: Drug metabolism in bile-duct cannulated rat bile assessed as 2-(2-(((1r,4r)-4-(((4-chlorophenyl)(phenyl)carbamoyloxy)methyl)cyclohexyl)methoxy)acetoxy)ethanesulfonic acid formation. It counts as ADME.
Data set [13] concerns Plasma. The experiment in a line: Drug metabolism in bile-duct cannulated rat plasma assessed as 2-(((1r,4r)-4-(((4-chlorophenyl)(4-hydroxyphenyl)carbamoyloxy)methyl)cyclohexyl)methoxy)acetic acid formation. It counts as ADME, cell-free.
Data set [14] concerns Plasma. The experiment in a line: Drug metabolism in bile-duct cannulated rat plasma assessed as 2-(2-(((1r,4r)-4-(((4-chlorophenyl)(4-hydroxyphenyl)carbamoyloxy)methyl)cyclohexyl)methoxy)acetoxy)ethanesulfonic acid formation. It counts as ADME, cell-free.
In data set [15] the test system is Rattus norvegicus. Description: Unbound Cmax in Sprague-Dawley rat at 10 mg/kg, po administered via gavage as single dose. The format is ADME, organism-based. The settings on record: in vivo.
Data set [16] has as its target T1, Prostaglandin E2 receptor EP3 subtype (Homo sapiens, UniProt P43115).
T1 sequence (P43115 whole entry): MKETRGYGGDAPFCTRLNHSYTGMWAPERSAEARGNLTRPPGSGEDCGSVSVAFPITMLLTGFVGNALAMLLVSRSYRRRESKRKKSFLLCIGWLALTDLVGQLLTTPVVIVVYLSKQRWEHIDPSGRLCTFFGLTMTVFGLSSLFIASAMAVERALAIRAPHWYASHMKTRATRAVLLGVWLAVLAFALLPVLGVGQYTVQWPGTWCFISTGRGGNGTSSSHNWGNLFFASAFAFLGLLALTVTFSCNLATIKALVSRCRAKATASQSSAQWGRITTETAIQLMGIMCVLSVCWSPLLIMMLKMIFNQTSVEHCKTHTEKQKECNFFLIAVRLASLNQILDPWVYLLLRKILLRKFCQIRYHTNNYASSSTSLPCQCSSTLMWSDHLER
Description: Agonist activity at recombinant human EP3v6 receptor expressed in melanophores assessed as induction of pigment redistribution up to 10 uM after 90 mins. The settings on record: 1.5 h. The procedure, abridged: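 Melanophores electroporated with 20 μg human EP3v6 plasmid per 400 μL cells, grown 48 h at 27 °C. Assay buffer 0.7× PBS pH 7.3 with 20 nM melatonin to aggregate pigment, 90 min at room temperature, 650 nm baseline; compounds added (10-point, 5-fold dilutions, top 10 μM final), 90 min room temperature, absorbance reread.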

Data set [17] can be described thus: Drug uptake in bile-duct cannulated rat bile. Conditions: in vivo. The format is ADME.
Data set [18] is described as follows: Drug uptake in bile-duct cannulated rat urine. It counts as ADME. The settings on record: in vivo.
Data set [19] relates to Plasma. The experiment in a line: Drug uptake in bile-duct cannulated rat plasma. The format is ADME, cell-free.
A short description of data set [20]: Drug level in bile-duct cannulated rat bile treated with 2-(((1r,4r)-4-(((4-chlorophenyl)(phenyl)carbamoyloxy)methyl)cyclohexyl)methoxy)acetic acid. The format is ADME. The settings on record: in vivo.
Data set [21] has as its system Plasma. The experiment in a line: Drug level in bile-duct cannulated rat plasma treated with 2-(((1r,4r)-4-(((4-chlorophenyl)(phenyl)carbamoyloxy)methyl)cyclohexyl)methoxy)acetic acid. The format is ADME, cell-free.
The subject of data set [22] is Plasma. The experiment in a line: Drug metabolism in po dosed rat plasma assessed as ralinepag formation. Conditions: in vivo. It counts as ADME, organism-based.
The nature of data set [23]: Drug degradation in simulated gastric fluid after 3 hrs. The method, boiled down:
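Incubated in simulated gastric fluid at room temperature for 3 h; conversion to parent monitored.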

Active and inactive are the calls of the source. No cut-off for these calls is given here.

Broadly, the AUC is the area under the concentration-time curve, a measure of exposure. In general, Vd refers to the apparent volume that relates the amount in the body to the concentration in plasma or blood.

Sequence of Prostaglandin E2 receptor EP4 subtype (Homo sapiens) (P35408 whole entry): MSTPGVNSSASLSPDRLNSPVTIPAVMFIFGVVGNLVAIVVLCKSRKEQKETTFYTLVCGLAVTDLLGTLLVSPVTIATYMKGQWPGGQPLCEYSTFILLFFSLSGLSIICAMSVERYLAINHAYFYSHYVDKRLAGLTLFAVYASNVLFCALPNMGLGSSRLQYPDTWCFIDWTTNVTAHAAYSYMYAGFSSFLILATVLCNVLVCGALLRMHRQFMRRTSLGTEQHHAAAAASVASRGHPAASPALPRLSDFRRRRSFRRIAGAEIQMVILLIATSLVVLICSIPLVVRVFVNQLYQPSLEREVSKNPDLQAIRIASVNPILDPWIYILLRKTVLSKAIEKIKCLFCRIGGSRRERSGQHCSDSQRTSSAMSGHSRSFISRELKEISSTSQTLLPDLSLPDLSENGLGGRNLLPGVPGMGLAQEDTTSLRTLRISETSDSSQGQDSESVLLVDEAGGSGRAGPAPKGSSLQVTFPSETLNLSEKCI
Sequence of Prostaglandin E2 receptor EP2 subtype (Homo sapiens) (P43116 whole entry): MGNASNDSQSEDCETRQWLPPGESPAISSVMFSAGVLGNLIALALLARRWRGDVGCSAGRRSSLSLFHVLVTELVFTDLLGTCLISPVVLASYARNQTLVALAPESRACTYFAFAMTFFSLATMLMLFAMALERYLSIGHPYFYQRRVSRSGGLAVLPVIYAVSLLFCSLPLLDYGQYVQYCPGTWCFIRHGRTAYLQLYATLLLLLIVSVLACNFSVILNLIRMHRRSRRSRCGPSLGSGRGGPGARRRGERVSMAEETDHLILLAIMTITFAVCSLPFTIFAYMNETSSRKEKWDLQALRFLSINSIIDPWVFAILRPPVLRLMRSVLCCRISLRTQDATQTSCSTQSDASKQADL

Take `O=C(O)COC[C@H]1CC[C@H](COC(=O)N(c2ccccc2)c2ccc(Cl)cc2)CC1`: the clearance in data set [1] was 7.12 mL/min/kg; in data set [8], 3.37 mL/min/kg; in [9] it was 14.7 mL/min/kg. In the data set on Rattus norvegicus [2], this molecule registered an AUC of 14600 ng·h/mL. The inhibition result with Rattus norvegicus [3] is “Dose-dependent effect”. The outcome with Rattus norvegicus [4] was Active. In addition, the inhibition entry in the data set with Rattus norvegicus [5] was “Active”. The outcome in data set [6] and in data set [7] was inactive. Also, the figures for the volume of distribution (Vd) in [10] and in [11] were 0.308 L/kg and 10.1 L/kg, respectively. Further, the Drug metabolism result (in data set [12]; in the data set on Plasma [13]; in the data set with Plasma [14]) was “Metabolite_Detected” throughout. In the data set with Rattus norvegicus [15], the fCmax stood at 100 nM. The result in data set [16] was Active. The Drug uptake entry (in [17]; in data set [18]; in the data set on Plasma [19]) was “Active” each time.
As to `O=C(COC[C@H]1CC[C@H](COC(=O)N(c2ccccc2)c2ccc(Cl)cc2)CC1)NCCS(=O)(=O)O`, the Drug metabolism entry (in data set [20]; in the data set with Plasma [21]; in the data set on Plasma [22]) was “Metabolite_Detected” each time. Moreover, the Drug degradation result in data set [23] is “Metabolite_Notdetected”.
